High-throughput results as filed in PubChem.
APP 5'UTR act: activates APP 5'UTR luciferase reporter; SH-SY5Y APP 5'UTR luciferase reporter, luminescence; zero percent = DMSO vehicle wells; AID 1276; activation, % at 2 µM; 190,000 compounds, 1% hits;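 active = activation above a set limit, based on mean plus 3 SD of controls, cut at about 140% in these data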
NF-kB neuron act: NF-kB expression increase, human neuronal cells; AID 1239; fold change at 12.5 µM; 190,000 compounds, 1.6% hits; NF-kB reporter expression; hits give high values; in the data active = fold change above about 3.3
STAT1 act: STAT1 signaling activation | NIH 3T3 STAT1-luciferase reporter, IFN-gamma, luminescence; 100% = IFN-gamma alone, no compound | activation (% of control), % at 5.5 µM | 200,000 compounds, 2.6% hits;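 active = activation above the screen-wide mean activation plus 3 SD, cut at about 130% in these data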;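 note: raw ratio to IFN-gamma control signal so 100% means no change and 0% no light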
FLuc stim CS: firefly luciferase counter-screen for stimulation assays | P08659 | ATPlite luciferase biochemical, luminescence, 10 min; 0 = ATP-free wells, 1 = DMSO control | activation factor at 10 µM | 200,000 tested, under 10 active | AID 1027;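 active = luciferase activation factor, scaled between plate controls, of at least 2 with compound at 10 µM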
Target sequence (P08659 whole entry, looked up): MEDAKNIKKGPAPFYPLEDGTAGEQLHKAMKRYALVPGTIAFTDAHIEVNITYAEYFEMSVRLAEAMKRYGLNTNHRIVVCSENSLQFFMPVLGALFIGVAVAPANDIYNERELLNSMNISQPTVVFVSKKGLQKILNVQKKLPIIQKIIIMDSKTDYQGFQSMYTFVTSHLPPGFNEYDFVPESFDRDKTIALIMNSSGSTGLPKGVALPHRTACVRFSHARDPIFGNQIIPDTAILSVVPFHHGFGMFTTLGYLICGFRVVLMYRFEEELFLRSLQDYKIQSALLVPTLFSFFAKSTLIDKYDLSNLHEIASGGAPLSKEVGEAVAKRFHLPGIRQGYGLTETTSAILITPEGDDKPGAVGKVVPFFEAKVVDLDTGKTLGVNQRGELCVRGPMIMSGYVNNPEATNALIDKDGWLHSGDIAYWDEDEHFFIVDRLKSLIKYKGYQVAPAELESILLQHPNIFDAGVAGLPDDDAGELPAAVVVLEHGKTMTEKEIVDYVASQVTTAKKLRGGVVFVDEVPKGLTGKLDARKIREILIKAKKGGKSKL
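Material: Luciferase/luciferin reagent mix; Doses: test compounds dosed from 2 mM stocks in 100% DMSO; Schedule: 10 min incubation after luciferase reagent addition, room temperature; Measured by: luminescence from luciferase reaction; Read-out: luminescence gain marking luciferase activators.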
FLuc inhib CS: Photinus pyralis luciferase inhibition counter-screen | inhibition, % at 10 µM | ATPLite firefly luciferase biochemical luminescence, 10 min | 200,000 compounds, 1.5% hits | AID 1006 | P08659;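 active = inhibition above about 50% when tested at 10 µM, limit read from the data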
The depositor's hits bear a star. Sampled rows, rich in hits. Any-hit rate of the full collection: about 4.1%.

What do the screens show for `O=C(NNc1nc2ccccc2s1)Nc1ccccc1`?
APP 5'UTR act: 115; NF-kB neuron act: 1.7; STAT1 act: 138*; FLuc stim CS: 1; FLuc inhib CS: 2

What do the screens show for `CCOC(=O)c1nnn(CC(=O)N2N=C(c3ccccc3)CC2c2ccccc2)c1C(=O)OCC` (stereo unspecified)?
APP 5'UTR act: 10; NF-kB neuron act: 1.2; STAT1 act: 98; FLuc stim CS: 1; FLuc inhib CS: -1

Results for CSc1nc2sc3c(c2c2nncn12)CCC3 ?
APP 5'UTR act: -2; NF-kB neuron act: 1.2; STAT1 act: 102; FLuc stim CS: 1.1; FLuc inhib CS: -5

What do the screens show for `CCc1nc(SCC(=O)N2CCCC2)c2ccccc2n1`?
APP 5'UTR act: 9; NF-kB neuron act: 1.5; STAT1 act: 106; FLuc stim CS: 1; FLuc inhib CS: -4

How did COc1ccccc1NS(=O)(=O)c1ccc(Cl)cc1 do in these assays?
APP 5'UTR act: 30; NF-kB neuron act: 1; STAT1 act: 93; FLuc stim CS: 1; FLuc inhib CS: -2

How did O=C(/C=C/c1ccc([N+](=O)[O-])cc1)c1cccnc1 do in these assays?
APP 5'UTR act: -8; NF-kB neuron act: 1.1; STAT1 act: 102; FLuc stim CS: 0.9; FLuc inhib CS: 8

What do the screens show for `O=C(NCCc1ccccc1)c1ccc2nccnc2c1`?
APP 5'UTR act: 75; NF-kB neuron act: 1.1; STAT1 act: 81; FLuc stim CS: 0.2; FLuc inhib CS: 77*

How did CCOc1ccc(Cl)cc1S(=O)(=O)NCc1cccnc1 do in these assays?
APP 5'UTR act: 36; NF-kB neuron act: 2; STAT1 act: 92; FLuc stim CS: 1.1; FLuc inhib CS: -7

How did Cc1cc(/C=C(\C#N)C(=O)NC2CC2)c(C)[nH]1 do in these assays?
APP 5'UTR act: 39; NF-kB neuron act: 2.3; STAT1 act: 145*; FLuc stim CS: 0.6; FLuc inhib CS: 42

What do the screens show for `O=[N+]([O-])c1cccc(C2NCC(c3ccccc3Cl)c3c2[nH]c2ccccc32)c1` (stereo unspecified)?
APP 5'UTR act: 4; NF-kB neuron act: 1.2; STAT1 act: 100; FLuc stim CS: 1.1; FLuc inhib CS: -11

What do the screens show for `CCC(=O)N1CCCc2cc(S(=O)(=O)N3CCN(c4ccccn4)CC3)ccc21`?
APP 5'UTR act: -12; NF-kB neuron act: 0.6; STAT1 act: 97; FLuc stim CS: 1; FLuc inhib CS: -4

What do the screens show for `CCc1nc(Sc2nnnn2-c2ccccc2)c2c3c(sc2n1)CCCC3`?
APP 5'UTR act: -18; NF-kB neuron act: 8*; STAT1 act: 90; FLuc stim CS: 1.1; FLuc inhib CS: -7

How did O=C1N/C(=C/c2ccc(N3CCOCC3)o2)C(=O)N1c1cccc(Cl)c1 do in these assays?
APP 5'UTR act: -76; NF-kB neuron act: 1.6; STAT1 act: 130*; FLuc stim CS: 1; FLuc inhib CS: -4

How did Cc1ccc(/C=N/N2CCN(C3c4ccccc4-c4ccccc43)CC2)s1 do in these assays?
APP 5'UTR act: 2; NF-kB neuron act: 1.1; STAT1 act: 99; FLuc stim CS: 1.1; FLuc inhib CS: -7

Results for COc1cccc(/C=N/N2CCOCC2)c1O ?
APP 5'UTR act: 24; NF-kB neuron act: 1.6; STAT1 act: 112; FLuc stim CS: 0.4; FLuc inhib CS: 63*

Results for Cc1ccc(C2C(=O)N(C3CCC(C)CC3)CC(=O)N2C2CCCC2)cc1 (stereo unspecified) ?
APP 5'UTR act: -2; NF-kB neuron act: 0.76; STAT1 act: 94; FLuc stim CS: 1.1; FLuc inhib CS: -7

What do the screens show for `C/C(=N/OC(=O)c1ccc(F)cc1)c1ccc(C)cc1`?
APP 5'UTR act: -4; NF-kB neuron act: 1.9; STAT1 act: 102; FLuc stim CS: 0.3; FLuc inhib CS: 70*

Results for Cc1cc(C)nc(/N=C(\N)Nc2ccc(-c3ccccc3)cc2)n1 ?
APP 5'UTR act: 30; NF-kB neuron act: 0.83; STAT1 act: 92; FLuc stim CS: 1; FLuc inhib CS: 0

What do the screens show for `CCCC(C)C(=O)Nc1ccc(S(=O)(=O)Nc2nccc(C)n2)cc1` (stereo unspecified)?
APP 5'UTR act: 8; NF-kB neuron act: 1.4; STAT1 act: 99; FLuc stim CS: 1; FLuc inhib CS: 1

How did COc1cc(-c2noc(-c3ccco3)n2)cc(OC)c1OC do in these assays?
APP 5'UTR act: -3; NF-kB neuron act: 1.4; STAT1 act: 105; FLuc stim CS: 1.1; FLuc inhib CS: -7

What do the screens show for `CCCCCCOC(=O)/C=C/c1c(C)[nH]c(=O)[nH]c1=O`?
APP 5'UTR act: -1; NF-kB neuron act: 1.1; STAT1 act: 97; FLuc stim CS: 1; FLuc inhib CS: 2

What do the screens show for `Cc1ccc(OC(=O)c2cccc(S(=O)(=O)N3CCCC3)c2)c(-n2nc3ccccc3n2)c1`?
APP 5'UTR act: 113; NF-kB neuron act: 3.5*; STAT1 act: 120; FLuc stim CS: 1; FLuc inhib CS: -2

What do the screens show for `Cc1ccc(C(=O)Nc2cc3c(cc2Cl)OCCCO3)cc1`?
APP 5'UTR act: 118; NF-kB neuron act: 4.1*; STAT1 act: 155*; FLuc stim CS: 0.7; FLuc inhib CS: 29

How did COc1ccc(NC(=O)Nc2ccc(OC)cc2)cc1 do in these assays?
APP 5'UTR act: 10; NF-kB neuron act: 1.7; STAT1 act: 115; FLuc stim CS: 1; FLuc inhib CS: 2

What do the screens show for `CC(C)NC(=O)CSc1nc2[nH]ncc2c(=O)[nH]1`?
APP 5'UTR act: 19; NF-kB neuron act: 1.3; STAT1 act: 94; FLuc stim CS: 1; FLuc inhib CS: -1

What do the screens show for `COc1ccc(NC(=O)c2cc(C(C)C)on2)cc1OC`?
APP 5'UTR act: 25; NF-kB neuron act: 1.5; STAT1 act: 117; FLuc stim CS: 0.9; FLuc inhib CS: 5

How did S=c1[nH]ncn1/N=C/c1ccc(N2CCOCC2)cc1 do in these assays?
NF-kB neuron act: 2.7; STAT1 act: 91; FLuc stim CS: 0.1; FLuc inhib CS: 87*

How did C/C(=C\c1ccccc1)C(=O)NCCc1ccccc1 do in these assays?
APP 5'UTR act: 177*; NF-kB neuron act: 4.5*; STAT1 act: 105; FLuc stim CS: 0.7; FLuc inhib CS: 34

How did COc1ccc(C(=O)Nc2ccc(C)cn2)c(OC)c1 do in these assays?
APP 5'UTR act: 24; NF-kB neuron act: 1.2; STAT1 act: 29; FLuc stim CS: 0.1; FLuc inhib CS: 95*

Results for O=[N+]([O-])c1ccc(/C=N/N/C(=N/c2ccccn2)c2ccccn2)cc1 ?
APP 5'UTR act: 26; NF-kB neuron act: 1.7; STAT1 act: 135*; FLuc stim CS: 0.8; FLuc inhib CS: 23

How did COc1ccc(-n2nc3cc(C)c(NC(=O)C(C)C)cc3n2)cc1 do in these assays?
APP 5'UTR act: 83; NF-kB neuron act: 1.1; STAT1 act: 139*; FLuc stim CS: 0.8; FLuc inhib CS: 19

What do the screens show for `CCn1nnnc1SCC(=O)Nc1nc2ccc(OC)cc2s1`?
APP 5'UTR act: 7; NF-kB neuron act: 1.6; STAT1 act: 118; FLuc stim CS: 0.9; FLuc inhib CS: 7

How did COc1ccc(C(=O)NCCn2ccc3ccccc32)cc1 do in these assays?
APP 5'UTR act: 91; NF-kB neuron act: 4*; STAT1 act: 116; FLuc stim CS: 0.9; FLuc inhib CS: 7

Results for O=C(O)c1sc2cc(C(F)(F)F)cnc2c1-c1ccccc1 ?
APP 5'UTR act: 7; NF-kB neuron act: 1.1; STAT1 act: 104; FLuc stim CS: 1.1; FLuc inhib CS: -6
